Results taken from ChEMBL document CHEMBL1777792, “Synthesis and evaluation of indole-based new scaffolds for antimicrobial activities--identification of promising candidates” (Bioorg Med Chem Lett, 2011).

How the values were obtained:
[1] = tested on: Escherichia coli; assay: Antibacterial activity against Escherichia coli harboring ampicillin-resistance gene encoding plasmid at 450 ug/ml after 24 hrs by disc diffusion assay; format: functional; conditions: read-out: DIZ
How it was run: (§1)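 Disc diffusion used an E. coli strain carrying a plasmid that encodes an ampicillin-resistance gene. Inhibition zone diameters were recorded and compared against the corresponding solvent controls.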

[2] = tested on: Candida albicans; assay: Antifungal activity against Candida albicans in yeast extract-peptone-glucose medium at 450 ug/ml after 48 hrs by disc diffusion assay; format: functional; conditions: read-out: DIZ
How it was run: (§2)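 C. albicans cells at a set number were spread on YEPD agar, either plain or containing the cell-wall disruptant named in the line (SDS, Congo red or calcofluor white). Compound solution, or the reference solvent as control, was spotted onto 0.5 cm discs placed on the lawn. Plates were incubated at 30 °C and the inhibition zone diameter was measured.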

[3] = tested on: Candida albicans; assay: Antifungal activity against Candida albicans in yeast extract-peptone-glucose medium at 450 ug/ml after 48 hrs by disc diffusion assay in presence of 100 ug/ml of calcofluor white; format: functional; how it was run: as §2
[4] = tested on: Candida albicans; assay: Antifungal activity against Candida albicans in yeast extract-peptone-glucose medium at 450 ug/ml after 48 hrs by disc diffusion assay in presence of 150 ug/ml of congo red; format: functional; how it was run: as §2
[5] = tested on: Candida albicans; assay: Antifungal activity against Candida albicans in yeast extract-peptone-glucose medium at 450 ug/ml after 48 hrs by disc diffusion assay in presence of 0.01% of sodium dodecylsulphate; format: functional; conditions: read-out: DIZ; how it was run: as §2
[6] = tested on: Candida albicans; assay: Antifungal activity against Candida albicans in yeast extract-peptone-glucose medium at 450 ug/ml after 48 hrs by disc diffusion assay in presence of […]; format: functional
How it was run: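 This is a C. albicans disc diffusion on YEPD agar containing rhodamine 6G, a substrate of the Cdr1p/Cdr2p ATP-dependent efflux pumps, to test for enhanced R6G toxicity. A set number of cells was spread, and 0.5 cm discs were spotted with compound solution or reference solvent. Plates were incubated at 30 °C and the zone diameter was measured.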

[7] = tested on: Candida albicans; assay: Antifungal activity against Candida albicans in yeast extract-peptone-glucose medium at 375 ug/ml after 48 hrs by disc diffusion assay; format: functional; conditions: read-out: DIZ; how it was run: as §2
[8] = tested on: Candida albicans; assay: Antifungal activity against Candida albicans in yeast extract-peptone-glucose medium at 375 ug/ml after 48 hrs by disc diffusion assay in presence of 100 ug/ml of calcofluor white; format: functional; how it was run: as §2
[9] = tested on: Candida albicans; assay: Antifungal activity against Candida albicans in yeast extract-peptone-glucose medium at 375 ug/ml after 48 hrs by disc diffusion assay in presence of 150 ug/ml of congo red; format: functional; how it was run: as §2
[10] = tested on: Candida albicans; assay: Antifungal activity against Candida albicans in yeast extract-peptone-glucose medium at 375 ug/ml after 48 hrs by disc diffusion assay in presence of 0.01% of sodium dodecylsulphate; format: functional; conditions: read-out: DIZ; how it was run: as §2
[11] = tested on: Escherichia coli; assay: Antibacterial activity against Escherichia coli harboring ampicillin-resistance gene encoding plasmid at 500 ug/ml after 24 hrs by disc diffusion assay; format: functional; conditions: read-out: DIZ; how it was run: as §1
[12] = tested on: Candida albicans; assay: Antifungal activity against Candida albicans in synthetic dextrose minimal medium after 48 hrs by ELISA based serial dilution method
[13] = tested on: Candida albicans; assay: Antifungal activity against Candida albicans in yeast extract-peptone-glucose medium at 375 ug/ml after 48 hrs by disc diffusion assay in presence of rhodamine 6G
[14] = tested on: Candida albicans; assay: Antifungal activity against Candida albicans in yeast extract-peptone-glucose medium at 500 ug/ml after 48 hrs by disc diffusion assay; format: functional; conditions: read-out: DIZ
How it was run: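 Solid-phase assay on YEPD agar spread with a set number of C. albicans cells. Compound solution and reference solvent spotted onto 0.5 cm discs. Plates incubated at 30 °C, and inhibition zone diameter measured against solvent control.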

[15] = tested on: Candida albicans; assay: Antifungal activity against Candida albicans in yeast extract-peptone-glucose medium at 500 ug/ml after 48 hrs by disc diffusion assay in presence of 100 ug/ml of calcofluor white; format: functional
How it was run: (§3)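 Disc diffusion on YEPD agar containing a cell-wall-disrupting agent (SDS, Congo red or calcofluor white) and spread with a set number of C. albicans cells. Compound and reference solvent spotted on 0.5 cm discs. Incubated at 30 °C, then inhibition zone diameter measured against solvent.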

[16] = tested on: Candida albicans; assay: Antifungal activity against Candida albicans in yeast extract-peptone-glucose medium at 500 ug/ml after 48 hrs by disc diffusion assay in presence of 150 ug/ml of congo red; format: functional; how it was run: as §3
[17] = tested on: Candida albicans; assay: Antifungal activity against Candida albicans in yeast extract-peptone-glucose medium at 500 ug/ml after 48 hrs by disc diffusion assay in presence of 0.01% of sodium dodecylsulphate; format: functional; conditions: read-out: DIZ; how it was run: as §3
[18] = tested on: Candida albicans; assay: Antifungal activity against Candida albicans in yeast extract-peptone-glucose medium at 500 ug/ml after 48 hrs by disc diffusion assay in presence of rhodamine 6G
[19] = tested on: Candida albicans; assay: Antifungal activity against Candida albicans in yeast extract-peptone-glucose medium at 250 ug/ml after 48 hrs by disc diffusion assay; format: functional; conditions: read-out: DIZ; how it was run: as §2
[20] = tested on: Candida albicans; assay: Antifungal activity against Candida albicans in yeast extract-peptone-glucose medium at 250 ug/ml after 48 hrs by disc diffusion assay in presence of 100 ug/ml of calcofluor white; format: functional; how it was run: as §2
[21] = tested on: Candida albicans; assay: Antifungal activity against Candida albicans in yeast extract-peptone-glucose medium at 250 ug/ml after 48 hrs by disc diffusion assay in presence of 150 ug/ml of congo red; format: functional; how it was run: as §2
[22] = tested on: Candida albicans; assay: Antifungal activity against Candida albicans in yeast extract-peptone-glucose medium at 250 ug/ml after 48 hrs by disc diffusion assay in presence of 0.01% of sodium dodecylsulphate; format: functional; conditions: read-out: DIZ; how it was run: as §2
[23] = tested on: Escherichia coli; assay: Antibacterial activity against Escherichia coli harboring ampicillin-resistance gene encoding plasmid at 250 ug/ml after 24 hrs by disc diffusion assay; format: functional; conditions: read-out: DIZ; how it was run: as §1
[24] = tested on: Candida albicans; assay: Antifungal activity against Candida albicans in yeast extract-peptone-glucose medium at 250 ug/ml after 48 hrs by disc diffusion assay in presence of rhodamine 6G
[25] = tested on: Candida albicans; assay: Antifungal activity against Candida albicans in yeast extract-peptone-glucose medium at 374 ug/ml after 48 hrs by disc diffusion assay in presence of 150 ug/ml of congo red; format: functional; how it was run: as §3
[26] = tested on: Candida albicans; assay: Antifungal activity against Candida albicans in yeast extract-peptone-glucose medium at 374 ug/ml after 48 hrs by disc diffusion assay in presence of 0.01% of sodium dodecylsulphate; format: functional; conditions: read-out: DIZ; how it was run: as §3
[27] = tested on: Candida albicans; assay: Antifungal activity against Candida albicans in yeast extract-peptone-glucose medium at 374 ug/ml after 48 hrs by disc diffusion assay in presence of rhodamine 6G
[28] = tested on: Candida albicans; assay: Antifungal activity against Candida albicans in yeast extract-peptone-glucose medium at 300 ug/ml after 48 hrs by disc diffusion assay; format: functional; conditions: read-out: DIZ; how it was run: as §2

O=C(C(=O)N1CCCCC1)c1cn(CCCCCn2cc(C(=O)C(=O)N3CCCCC3)c3ccccc32)c2ccccc12
zone of inhibition at 450 µg/mL [1]: 8.5 mm
zone of inhibition at 450 µg/mL [2]: 6 mm
diameter of the inhibition zone (DIZ) [3]: 6.5 mm
diameter of the inhibition zone (DIZ) [4]: 7 mm
zone of inhibition at 450 µg/mL [5]: 6.5 mm
diameter of the inhibition zone (DIZ) [6]: 6.5 mm

O=C(C(=O)N1CCCC1)c1cn(CCCCn2cc(C(=O)C(=O)N3CCCC3)c3ccccc32)c2ccccc12
zone of inhibition at 375 µg/mL [7]: 7.5 mm
diameter of the inhibition zone (DIZ) [8]: 7.5 mm
diameter of the inhibition zone (DIZ) [9]: 8 mm
zone of inhibition at 375 µg/mL [10]: 8 mm
zone of inhibition at 500 µg/mL [11]: 10.5 mm
IC50 [12]: 78 µM
diameter of the inhibition zone (DIZ) [13]: 7.5 mm

O=C(C(=O)N1CCCCC1)c1cn(CCCn2cc(C(=O)C(=O)N3CCCCC3)c3cc(Br)ccc32)c2ccc(Br)cc12
zone of inhibition at 500 µg/mL [11]: 9 mm
zone of inhibition at 500 µg/mL [14]: 6 mm
diameter of the inhibition zone (DIZ) [15]: 6.5 mm
diameter of the inhibition zone (DIZ) [16]: 9.5 mm
zone of inhibition at 500 µg/mL [17]: 8 mm
diameter of the inhibition zone (DIZ) [18]: 7.5 mm

O=C(NCc1ccccc1)C(=O)c1cn(CCCn2cc(C(=O)C(=O)NCc3ccccc3)c3ccccc32)c2ccccc12
zone of inhibition at 250 µg/mL [19]: 9 mm
diameter of the inhibition zone (DIZ) [20]: 7 mm
diameter of the inhibition zone (DIZ) [21]: 8 mm
zone of inhibition at 250 µg/mL [22]: 8.5 mm
zone of inhibition at 250 µg/mL [23]: 12 mm
IC50 [12]: 121 µM
diameter of the inhibition zone (DIZ) [24]: 7 mm

O=C(C(=O)N1CCOCC1)c1cn(Cc2ccc(Cn3cc(C(=O)C(=O)N4CCOCC4)c4ccccc43)cc2)c2ccccc12
zone of inhibition at 250 µg/mL [19]: 6.5 mm
diameter of the inhibition zone (DIZ) [20]: 6 mm
diameter of the inhibition zone (DIZ) [21]: 6 mm
zone of inhibition at 250 µg/mL [22]: 6.5 mm
zone of inhibition at 250 µg/mL [23]: 10.5 mm
diameter of the inhibition zone (DIZ) [24]: 6 mm

O=C(C(=O)N1CCCCC1)c1cn(CCCn2cc(C(=O)C(=O)N3CCCCC3)c3ccccc32)c2ccccc12
diameter of the inhibition zone (DIZ) [25]: 6.5 mm
zone of inhibition at 374 µg/mL [26]: 7.5 mm
zone of inhibition at 250 µg/mL [23]: 9.5 mm
diameter of the inhibition zone (DIZ) [27]: 6.5 mm

OC(Cn1cncn1)(Cn1cncn1)c1ccc(F)cc1F [FLUCONAZOLE]
zone of inhibition at 300 µg/mL [28]: 15 mm
